In ChEMBL document CHEMBL3526065, “Metabolism of [6]-shogaol in mice and in cancer cells” (Drug Metab Dispos, 2012):
One block for each compound: values may come before it.

Key:
[1] = Drug level in C57BL/6J mouse feces treated with [6]-shogaol at 200 mg/kg, po by HPLC-ECD analysis relative to control; type: ADME, organism-based; design: dose 200 mg/kg, route oral; settings: in vivo
Method in brief: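 Female C57BL/6J mice gavaged once with 200 mg/kg in corn oil, or corn oil alone (n = 5 each). 24-h feces collected in metabolic cages. Feces extracted by sonication 90 min in MeOH/H2O (50/50) + 0.1% acetic acid, centrifuged, diluted fivefold. Analysed by HPLC with electrochemical array detection (Gemini C18, phosphate/acetonitrile/THF gradient), compared against vehicle controls.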

[2] = Drug level in human HCT116 cells treated with 10 uM [6]-shogaol after 24 hrs by HPLC-ECD analysis; type: ADME, cell-based; settings: hct-116, 24 h
Method in brief: (§1)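 Cells (1.0 × 10⁶) attached 24 h in six-well plates, then exposed to 10 μM final in McCoy's 5A with 10% FBS. Extracted with equal volume acetonitrile, diluted 5-fold, analysed by HPLC with electrochemical detection.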

[3] = Antioxidant activity assessed as DPPH radical scavenging activity; type: physicochemical
HT-29 = experiment: Drug level in human HT-29 cells treated with 10 uM [6]-shogaol by HPLC-ECD analysis; type: ADME, cell-based; method in brief: as §1
NCI-H1299 [4] = experiment: Induction of apoptosis in human H1299 cells assessed as apoptotic cells at 80 uM after 24 hrs by TUNEL assay; type: functional
Method in brief: (§2)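 HCT-116 or H-1299 cells seeded at 1.0 × 10⁵/well, after 24 h exposed for 24 h to compound (10–80 μM) or DMSO control. Cells were proteinase K-pretreated, formaldehyde-fixed, and slide-mounted for peroxidase TUNEL staining. Ten fields per slide counted at 400×; brown-nucleus cells given as percentage of total cells; mean ± S.E., n = 10.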

HCT-116 [5] = experiment: Induction of apoptosis in human HCT116 cells assessed as apoptotic cells at 80 uM after 24 hrs by TUNEL assay; type: functional; method in brief: as §2
NCI-H1299 [6] = experiment: Induction of apoptosis in human H1299 cells assessed as apoptotic cells at 40 uM after 24 hrs by TUNEL assay; type: functional; method in brief: as §2
[7] = Drug level in human H1299 cells treated with 10 uM [6]-shogaol after 24 hrs by HPLC-ECD analysis; type: ADME, cell-based; settings: nci-h1299, 24 h; method in brief: as §1
[8] = Cytotoxicity against human HCT116 cells assessed as growth inhibition after 24 hrs by MTT assay; type: functional, cell-based; settings: HCT-116, 24 h
Method in brief: (§3)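 Cells seeded at 3000/well, attached 24 h at 37°C, then exposed to test agents (0–80 μM, 0.1% DMSO final) for 24 h in McCoy's 5A with 10% FBS. Medium replaced with 2.41 mM MTT for 3 h at 37°C; formazan dissolved in DMSO, absorbance 550 nm. Viability as percentage of DMSO control; mean ± S.D., n = 6.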

[9] = Cytotoxicity against human H1299 cells assessed as growth inhibition after 24 hrs by MTT assay; type: functional, cell-based; settings: NCI-H1299, 24 h; method in brief: as §3
HCT-116 [10] = experiment: Induction of apoptosis in human HCT116 cells assessed as apoptotic cells at 40 uM after 24 hrs by TUNEL assay; type: functional; method in brief: as §2

- Drug excretion [1]: metabolite_detected
Compound: CCCCCC(CC(=O)CCc1ccc(O)c(OC)c1)SC (centres undefined)

- Drug excretion [1]: metabolite_detected
- Drug metabolism [2]: metabolite_detected
Compound: CCCCC/C=C/C(O)CCc1ccc(O)c(OC)c1 (centres undefined)

- Drug excretion [1]: metabolite_detected
Compound: CCCCCC(CC(=O)CCc1ccc(O)c(OC)c1)SCC(N)C(=O)O (centres undefined)

- Drug excretion [1]: metabolite_detected
Compound: CCCCCC(CC(O)CCc1ccc(O)c(OC)c1)SCC(N)C(=O)NCC(=O)O (centres undefined)

- IC50 [3]: 28 µM
Compound: CCCCC[C@H](O)CC(=O)CCc1ccc(O)c(OC)c1 [GINGEROL]

- IC50 [3]: 12 µM
Compound: CCCCCCCCC[C@H](O)CC(=O)CCc1ccc(O)c(OC)c1

- Drug excretion [1]: metabolite_detected
Compound: CCCCCC(CC(O)CCc1ccc(O)c(OC)c1)SCC(N)C(=O)O (centres undefined)

- Drug metabolism (HT-29): metabolite_detected
- Drug excretion [1]: metabolite_detected
- Drug metabolism [2]: metabolite_detected
- Drug metabolism [7]: metabolite_detected
Compound: CCCCCCCC(=O)CCc1ccc(O)c(OC)c1
- Activity (NCI-H1299 [4]): 19.4%
- Activity (HCT-116 [5]): 21.1%
- Activity (NCI-H1299 [6]): 8.3%
- IC50 [8]: 84 µM
- IC50 [9]: 66.5 µM
- Activity (HCT-116 [10]): 12.9%

- Drug excretion [1]: metabolite_detected
Compound: CCCCCC(CC(O)CCc1ccc(O)c(OC)c1)SCC(NC(C)=O)C(=O)O (centres undefined)
